From the array DNA melting data of Ke et al. (doi:10.1101/2024.01.08.574731)

How the values were obtained:
[1] = folding enthalpy; higher = less favourable; fluorescence melt of hairpins on a sequencing array, two-state fit; conditions: sodium 0.088 M
Procedure, shortened: (§1)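 Cy3 signals were normalised both to pre-quench Cy3 and to control constructs. They came from library hairpins carrying annealed Cy3 and quencher oligos on a sequenced MiSeq flow cell, imaged in 50 mM Na-HEPES pH 8.0, 25 mM NaCl, in 2.5 °C steps up to 60 °C. Bootstrapped two-state fits gave melting temperature and folding enthalpy, and four replicates were combined by inverse variance. Fitted temperatures were then raised by 9.35 °C to match UV melts.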

[2] = melting temperature; fluorescence melt of hairpins on a sequencing array, two-state fit, raised by 9.35 °C to match UV melts; conditions: sodium 0.088 M
Procedure, shortened: as §1

Sequence | folding enthalpy [1] [kcal/mol] | Tm [2] [°C]
GCCCAGCGAAAGCAGCGC ((.(.((....)).).)) | -13.9 | 46.5
GCCCAGCGAAAGCGGTGC ((.(.((....)).).)) | -15.8 | 53.1
GCCCAGCGAAAGCTAAGC ((..(((....)))..)) | -9.29 | 27.7
GCCCAGCGAAAGCTAGGC (((.(((....))).))) | -42.3 | 54.1
GCCCAGCGAAAGCTGTGC ((.((((....)))).)) | -16 | 61
GCCCAGCGAAAGCTTGGC (((.(((....))).))) | -53 | 54.9
GCCCAGGGAAACCTAGGC (((.(((....))).))) | -21.5 | 43.2
GCCCAGTCGAAAGACGGC (((..(((....)))))) | -13.4 | 49.3
GCCCATACGAAAGTAGGC (((..(((....)))))) | -20.8 | 41.5
GCCCCAACGAAAGTTGGC (((..(((....)))))) | -5.86 | 38.7
GCCCCAGGAAACCGGGGC (((((.(....).))))) | -41.2 | 59.3
GCCCCCGAAAGGGAGGC ((((((....))).))) | -29.7 | 68.7
GCCCCCGAAAGGGATGGC ((((((....)))..))) | -24.1 | 52.1
GCCCCGCGAAAGCAGTGC ((.(.((....)).).)) | -11.8 | 34
GCCCCGCGAAAGCGAAGC ((..(((....)))..)) | -8.06 | 39.2
GCCCCGCGAAAGCGTAGC ((..(((....)))..)) | -9.13 | 35.8
GCCCCGCGAAAGCGTCGC ((..(((....)))..)) | -8.15 | 28.8
GCCCCGCGAAAGCGTGGC (((.(((....))).))) | -25.4 | 67.4
GCCCCGGGAAACCGAGGC (((.(((....))).))) | -29.5 | 54.1

Sequence | folding enthalpy [1] [kcal/mol] | Tm [2] [°C]
GCCCCGGGAAACCGGGAC (.(((((....))))).) | -12.2 | 53.7
GCCCCGTCGAAAGACGGC (((..(((....)))))) | -4.65 | 34.4
GCCCCTCGAAAGAGTGGC (((.(((....))).))) | -38 | 52.6
GCCCCTGGAAACAGGGAC (.(((((....))))).) | -13.9 | 51.1
GCCCCTGGAAACGGGGGC (((((.(....).))))) | -33.7 | 66.6
GCCCGACCGAAAGGTGGC (((..(((....)))))) | -17.1 | 51
GCCCGACGAAAGTCAGGC (((.(((....))).))) | -31.8 | 57.3
GCCCGACGAAAGTCTGGC (((.(((....))).))) | -32.4 | 55.5
GCCCGAGCGAAAGCTGGC (((..(((....)))))) | -16.1 | 50.9
GCCCGAGGAAACCCAGGC (((.(.(....).).))) | -16.5 | 28.1
GCCCGAGGAAACCCGAGC ((.((.(....).)).)) | -17.1 | 30.8
GCCCGAGGAAACCCGGAC (.(((.(....).))).) | -19.3 | 32.7
GCCCGAGGAAACCCGGGC (((((.(....).))))) | -40.6 | 60.6
GCCCGAGGAAACTCGAGC ((.((((....)))).)) | -31 | 48.4
GCCCGAGGAAACTTGGGC ((((.((....)).)))) | -41.1 | 58.1
GCCCGCACGAAAGTGGGC (((..(((....)))))) | -24 | 57.4
GCCCGCCCGAAAGGGGGC (((..(((....)))))) | -13.2 | 60.2
GCCCGCGAAAGCGAGGGC ((((((....)))..))) | -28 | 68.7
